Data set [1] addresses T1, Cytochrome P450 2C19 (Homo sapiens, UniProt P33261). Description: Initial rate of complex formation with 5 uM compound. The data set is classed as ADME, Oryctolagus cuniculus. The following applies: rabbit.
In data set [2] the target is T1, Cytochrome P450 2C19. Description: (§1) Extent of complex formation with 20 uM compound. It counts as ADME, Oryctolagus cuniculus. The following applies: rabbit.
Data set [3] has as its target T1, Cytochrome P450 2C19. Description: Percent inhibition of formation of metabolic intermediate complex between Cytochrome P450 and compound 1a (30 uM) initially, following incubation at compound concentration of 15 uM. The data set is classed as ADME, Oryctolagus cuniculus. The following applies: rabbit, probe compound 1a (30 uM). In short, it runs like this: (§2)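 Inverse cross-inhibition in NADPH-supplemented rabbit liver microsomes at 37 °C. Preincubation with racemic hydroxylamine at 0–30 μM, monitoring 457-nm complex formation. The amine was then added at 30 μM, or racemic hydroxylamine at 30 μM. Initial rate and plateau extent were taken from ΔA457–500 nm tracings. Percent inhibition is relative to incubation in fresh microsomes.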

The target in data set [4] is T1, Cytochrome P450 2C19. Description: Percent inhibition of formation of metabolic intermediate complex between Cytochrome P450 and compound 1a (30 uM) on extent, following incubation at compound concentration of 0 uM. The data set is classed as ADME, Oryctolagus cuniculus. The following applies: rabbit, probe compound 1a (30 uM). The gist of the method: (§3)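 Hepatic microsomes came from male Dutch rabbits, fasted 24 h. They were diluted to 2 mg protein/mL in 50 mM Tris-Cl with 150 mM KCl, 10 mM MgSO4 and 0.1 mM EDTA, with NADPH added, at 37 °C. Microsomes were preincubated with racemic hydroxylamine 2, then 30 µM 1a or 30 µM racemic 2 was added. Complex formation was followed as ΔA457–500 nm, and inhibition of rate and extent (plateau) was calculated.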

The target in data set [5] is T1, Cytochrome P450 2C19. Description: Percent inhibition of formation of metabolic intermediate complex between Cytochrome P450 and compound 1a (30 uM) initially, following incubation at compound concentration of 5 uM. The data set is classed as ADME, Oryctolagus cuniculus. The settings on record: rabbit, probe compound 1a (30 uM). In short, it runs like this: as §2

Data set [6] can be described thus: Initial rates of formation of metabolic intermediate Cytochrome P-450 at compound concentration of 30 uM. The data set is classed as ADME. The gist of the method: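 Rabbit liver microsomes at 2 mg protein/mL with 0.1 mM EDTA, 37 °C, substrate 30 μM. Complex formation started with 0.4 mM NADPH and followed by dual-wavelength absorbance, 457 vs 500 nm. Initial rate is the initial slope, ΔA×10^4 per nmol P-450 per min. Extent is the plateau absorbance. Lag is the time from NADPH addition to first 457-nm chromophore. Triplicate or single runs.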

Data set [7] deals with T1, Cytochrome P450 2C19. Description: (§4) Extent of complex formation with 30 uM compound. It counts as ADME, Oryctolagus cuniculus. The following applies: rabbit.
Data set [8] concerns the target T1, Cytochrome P450 2C19. Description: Percent inhibition of formation of metabolic intermediate complex between Cytochrome P450 and compound 1ab (30 uM) initially, following incubation at compound concentration of 20 uM. The data set is classed as ADME, Oryctolagus cuniculus. The following applies: rabbit, probe compound 1ab (30 uM). The gist of the method:
(§5)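 Rabbit liver microsomes (2 mg protein/mL; Tris-Cl/KCl/MgSO4 buffer, 0.1 mM EDTA) plus NADPH, at 37 °C, were preincubated with racemic or enantiomeric amine 1. The 457-nm complex was monitored until it plateaued (6–8 min), then racemic hydroxylamine 2 was added. Initial rate and plateau extent of complex formation came from dual-wavelength ΔA457–500 nm versus time tracings.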

Data set [9] deals with T1, Cytochrome P450 2C19. Description: (§6) Initial rate of complex formation with 30 uM compound. It counts as ADME, Oryctolagus cuniculus. The following applies: rabbit.
In data set [10] the target is T1, Cytochrome P450 2C19. Description: Percent inhibition of formation of metabolic intermediate complex between Cytochrome P450 and compound 1a (30 uM) on extent, on pre-incubation with compound concentration of 0 uM. It counts as ADME, Oryctolagus cuniculus. The settings on record: rabbit, probe compound 1a (30 uM). The gist of the method:
as §3

The target in data set [11] is T1, Cytochrome P450 2C19. Description: Initial rate of complex formation with 20 uM compound. It counts as ADME, Oryctolagus cuniculus. The following applies: rabbit.
Data set [12] concerns the target T1, Cytochrome P450 2C19. Description: Initial rate of complex formation with20 uM compound. It counts as ADME, Oryctolagus cuniculus. The settings on record: rabbit, 20 µM.
Data set [13] concerns the target T1, Cytochrome P450 2C19. The description is as §4. The data set is classed as ADME, Oryctolagus cuniculus. The settings on record: rabbit. This is another data set of the same source.
Data set [14] deals with T1, Cytochrome P450 2C19. The data set is described as §4. The data set is classed as ADME, Oryctolagus cuniculus. The following applies: rabbit. The source holds these as a separate data set.
Data set [15] concerns the target T1, Cytochrome P450 2C19. Description: Percent inhibition of formation of metabolic intermediate complex between Cytochrome P450 and compound 1b (30 uM) on extent, following incubation at compound concentration of 20 uM. The settings on record: rabbit, probe compound 1b (30 uM). The data set is classed as ADME, Oryctolagus cuniculus. The gist of the method:
as §5

Data set [16] deals with T1, Cytochrome P450 2C19. Description: Extent of complex formation with 5 uM compound. It counts as ADME, Oryctolagus cuniculus. The settings on record: rabbit.
Data set [17] deals with T1, Cytochrome P450 2C19. Description: Percent inhibition of formation of metabolic intermediate complex between Cytochrome P450 and compound 1a (30 uM) on extent, on pre-incubation with compound concentration of 15 uM. The settings on record: rabbit, probe compound 1a (30 uM). The data set is classed as ADME, Oryctolagus cuniculus. The gist of the method: as §3
Data set [18] deals with T1, Cytochrome P450 2C19. Described as §6. The data set is classed as ADME, Oryctolagus cuniculus. The following applies: rabbit. This is another data set of the same source.
For data set [19], the target named is T1, Cytochrome P450 2C19. The description is as §6. It counts as ADME, Oryctolagus cuniculus. The following applies: rabbit. The source holds these as a separate data set.
For data set [20], the target named is T1, Cytochrome P450 2C19. Description: Percent inhibition of formation of metabolic intermediate complex between Cytochrome P450 and compound 1a (30 uM) on extent, on pre-incubation with compound concentration of 30 uM. It counts as ADME, Oryctolagus cuniculus. The following applies: rabbit, probe compound 1a (30 uM). The gist of the method: as §3
Data set [21] addresses T1, Cytochrome P450 2C19. Description: Percent inhibition of formation of metabolic intermediate complex between Cytochrome P450 and compound 1ab (30 uM) on extent, following incubation at compound concentration of 20 uM. It counts as ADME, Oryctolagus cuniculus. The following applies: rabbit, probe compound 1ab (30 uM). The gist of the method:
as §5

In data set [22] the target is T1, Cytochrome P450 2C19. The description is as §1. It counts as ADME, Oryctolagus cuniculus. The settings on record: rabbit. The source holds these as a separate data set.
For data set [23], the target named is T1, Cytochrome P450 2C19. Description: Percent inhibition of formation of metabolic intermediate complex between Cytochrome P450 and compound 1a (30 uM) on extent, following incubation at compound concentration of 30 uM. The data set is classed as ADME, Oryctolagus cuniculus. The settings on record: rabbit, 30 µM.

Molecules are shown by their SMILES. “And” between values parts separate entries of the source, which are not always exact repeats. Equal entries are not always repeated.

For orientation: inhibition means the change of the read-out against control, counted positive when it falls. The Inhibition is the share of the control response that was lost under treatment. A low value points to a response near the control.

T1 sequence (P33261 whole entry): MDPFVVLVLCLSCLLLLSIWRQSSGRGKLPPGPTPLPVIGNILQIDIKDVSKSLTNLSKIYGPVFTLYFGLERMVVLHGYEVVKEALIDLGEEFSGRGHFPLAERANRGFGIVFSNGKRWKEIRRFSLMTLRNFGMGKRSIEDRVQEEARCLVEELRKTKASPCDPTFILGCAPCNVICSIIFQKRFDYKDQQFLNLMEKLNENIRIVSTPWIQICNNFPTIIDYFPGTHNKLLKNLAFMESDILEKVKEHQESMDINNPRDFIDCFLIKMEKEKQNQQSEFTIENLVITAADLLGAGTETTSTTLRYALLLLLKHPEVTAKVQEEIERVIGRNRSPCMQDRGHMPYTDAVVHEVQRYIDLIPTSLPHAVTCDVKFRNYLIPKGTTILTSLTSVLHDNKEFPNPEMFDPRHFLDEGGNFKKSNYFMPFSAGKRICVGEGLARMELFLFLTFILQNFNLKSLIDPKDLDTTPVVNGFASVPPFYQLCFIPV

For the molecule `COc1cc(C[C@@H](C)NO)c(OC)cc1C.COc1cc(C[C@H](C)NO)c(OC)cc1C`, the Initial_rate at Cytochrome P450 2C19 [1] was 52 deltaA.10^4nmol-1.min-1; on Cytochrome P450 2C19 [9], 12.4 deltaA.10^4nmol-1.min-1; at Cytochrome P450 2C19 [11], 89 deltaA.10^4nmol-1.min-1; on Cytochrome P450 2C19 [12], 87 deltaA.10^4nmol-1.min-1; on Cytochrome P450 2C19 [18], 177 deltaA.10^4nmol-1.min-1 and 176 deltaA.10^4nmol-1.min-1; on Cytochrome P450 2C19 [19], 5 deltaA.10^4nmol-1.min-1. In addition, the Complex_formation was 90 deltaA.10^4nmol-1 on Cytochrome P450 2C19 [2]; 30 deltaA.10^4nmol-1 on Cytochrome P450 2C19 [7]; 27 deltaA.10^4nmol-1 at Cytochrome P450 2C19 [13]; 51 deltaA.10^4nmol-1 at Cytochrome P450 2C19 [14]; 43 deltaA.10^4nmol-1 and 85 deltaA.10^4nmol-1 at Cytochrome P450 2C19 [16]; 108 deltaA.10^4nmol-1 on Cytochrome P450 2C19 [22]. For the same molecule, the inhibition at 15 µM against Cytochrome P450 2C19 [3] turned out to be 51%; at Cytochrome P450 2C19 [17], 100%. Also, the inhibition at 0 uM against Cytochrome P450 2C19 [4] is 30%; on Cytochrome P450 2C19 [10] it was 0%. Moreover, the inhibition at 5 µM against Cytochrome P450 2C19 [5] amounted to 39%. The Rate in [6] came out at 154. Further, the inhibition at 20 µM against Cytochrome P450 2C19 [8] came out at 30%; at Cytochrome P450 2C19 [15], 13%; against Cytochrome P450 2C19 [21], 12%. The inhibition at 30 µM at Cytochrome P450 2C19 [20] came to 100%. The molecule further displayed an Inhibition at Cytochrome P450 2C19 [23] of 66%.
